Data reported in ChEMBL document CHEMBL1124475, “The thieno[3,2-c]pyridine and furo[3,2-c]pyridine rings: new pharmacophores with potential antipsychotic activity” (J Med Chem, 1989).
Activity calls are given as the source filed them. The rule behind the calls is not given here.

Tests used:
[1] = molecular target: T1, D(2) dopamine receptor (Rattus norvegicus, UniProt P61169); test: Ability to bind at dopamine receptor D2 of rat corpus striatum by displacing [3H]spiperone
[2] = molecular target: T2, 5-hydroxytryptamine receptor 1A (Rattus norvegicus, UniProt P19327); test: Ability to bind at 5-hydroxytryptamine 1A receptor of rat hippocampus by displacing [3H]8-OH-DPAT; format: tissue-based
T2 sequence (P19327 whole entry): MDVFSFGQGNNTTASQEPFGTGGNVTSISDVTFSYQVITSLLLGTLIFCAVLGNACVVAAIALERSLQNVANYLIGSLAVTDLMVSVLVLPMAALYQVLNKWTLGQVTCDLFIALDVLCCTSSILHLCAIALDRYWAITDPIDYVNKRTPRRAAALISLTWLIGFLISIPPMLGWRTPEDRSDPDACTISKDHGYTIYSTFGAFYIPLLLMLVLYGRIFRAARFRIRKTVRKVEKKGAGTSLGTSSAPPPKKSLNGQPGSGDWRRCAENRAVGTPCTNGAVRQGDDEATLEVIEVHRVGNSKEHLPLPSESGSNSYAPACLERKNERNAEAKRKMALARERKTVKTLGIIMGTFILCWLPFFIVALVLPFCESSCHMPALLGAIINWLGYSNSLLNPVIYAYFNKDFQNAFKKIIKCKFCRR
Outline: (§1)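 Rat receptor radioligand displacement, five test-ligand concentrations used to calculate IC50, each assay in duplicate. Some compounds determined four times (in duplicate), with mean IC50 reported.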

[3] = molecular target: T3, Adrenergic receptor alpha-1 (Rattus norvegicus, UniProt P15823+P23944+P43140); test: Ability to bind at Alpha-1 adrenergic receptor by displacing [3H]WB-4101; format: protein assay
T3 sequence (P15823 whole entry): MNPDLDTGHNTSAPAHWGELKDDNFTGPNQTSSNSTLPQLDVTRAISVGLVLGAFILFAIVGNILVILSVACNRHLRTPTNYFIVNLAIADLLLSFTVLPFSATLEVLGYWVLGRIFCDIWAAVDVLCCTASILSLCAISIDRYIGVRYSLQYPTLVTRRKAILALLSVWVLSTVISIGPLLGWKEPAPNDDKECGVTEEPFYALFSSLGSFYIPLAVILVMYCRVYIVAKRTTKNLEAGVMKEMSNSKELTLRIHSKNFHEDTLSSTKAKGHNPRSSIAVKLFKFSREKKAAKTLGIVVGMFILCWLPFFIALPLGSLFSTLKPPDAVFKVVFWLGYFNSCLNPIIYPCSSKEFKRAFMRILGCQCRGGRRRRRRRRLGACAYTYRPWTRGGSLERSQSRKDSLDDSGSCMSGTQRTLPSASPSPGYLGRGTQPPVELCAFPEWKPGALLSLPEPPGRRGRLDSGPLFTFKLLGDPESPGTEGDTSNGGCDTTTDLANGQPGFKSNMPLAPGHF
T3 sequence (P23944 whole entry): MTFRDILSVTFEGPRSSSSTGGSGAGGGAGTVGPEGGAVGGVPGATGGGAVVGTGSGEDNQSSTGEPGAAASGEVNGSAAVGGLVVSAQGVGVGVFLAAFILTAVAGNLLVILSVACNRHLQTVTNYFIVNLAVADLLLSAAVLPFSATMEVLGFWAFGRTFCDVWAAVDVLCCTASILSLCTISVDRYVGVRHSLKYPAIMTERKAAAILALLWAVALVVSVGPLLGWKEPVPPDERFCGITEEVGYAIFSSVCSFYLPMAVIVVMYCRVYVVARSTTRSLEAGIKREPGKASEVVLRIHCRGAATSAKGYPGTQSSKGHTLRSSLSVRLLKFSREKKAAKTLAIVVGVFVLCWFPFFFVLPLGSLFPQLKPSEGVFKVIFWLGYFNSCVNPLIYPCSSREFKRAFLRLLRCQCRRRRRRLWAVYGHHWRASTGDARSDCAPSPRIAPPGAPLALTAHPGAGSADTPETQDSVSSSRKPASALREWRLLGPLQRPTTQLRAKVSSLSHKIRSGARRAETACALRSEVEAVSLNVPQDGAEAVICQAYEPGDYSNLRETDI
T3 sequence (P43140 whole entry): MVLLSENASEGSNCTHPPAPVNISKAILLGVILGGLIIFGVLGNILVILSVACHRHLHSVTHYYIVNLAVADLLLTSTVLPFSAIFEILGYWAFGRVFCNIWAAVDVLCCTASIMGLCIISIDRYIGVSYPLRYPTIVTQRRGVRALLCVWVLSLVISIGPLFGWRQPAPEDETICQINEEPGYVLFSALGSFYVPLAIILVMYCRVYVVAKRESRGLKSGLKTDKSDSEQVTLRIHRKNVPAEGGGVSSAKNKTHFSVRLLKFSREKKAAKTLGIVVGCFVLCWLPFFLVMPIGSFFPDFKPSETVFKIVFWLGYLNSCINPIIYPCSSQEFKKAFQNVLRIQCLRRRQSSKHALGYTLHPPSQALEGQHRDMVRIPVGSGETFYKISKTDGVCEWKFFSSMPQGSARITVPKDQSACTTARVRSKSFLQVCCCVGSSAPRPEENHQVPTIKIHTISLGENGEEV

[4] = tested on: Rattus norvegicus; test: Conditioned avoidance response (CAR) when administered perorally; format: functional; conditions: po
[5] = molecular target: T2, 5-hydroxytryptamine receptor 1A; test: Ability to bind at serotonin 5-hydroxytryptamine 1A receptors of rat hippocampus by displacing [3H]8-OH-DPAT; format: tissue-based; outline: as §1
[6] = molecular target: T3, Adrenergic receptor alpha-1; test: Ability to bind at alpha-1 adrenergic receptor by displacing [3H]WB-4101; format: protein assay; outline: as §1
[7] = molecular target: T1, D(2) dopamine receptor; test: Ability to bind at Dopamine receptor D2 of rat corpus striatum by displacing [3H]spiperone; outline: as §1
[8] = molecular target: T4, Serotonin 2 (5-HT2) receptor (Rattus norvegicus, UniProt P30994+P08909+P14842); test: Ability to bind at serotonin 5-hydroxytryptamine 2 receptors of rat cortex by displacing [3H]spiperone
[9] = molecular target: Serotonin 1 (5-HT1) receptor (Rattus norvegicus, UniProt P28564+P30940+P19327+P28565); test: Ability to bind at 5-hydroxytryptamine 1 receptor of rat hippocampus by displacing [3H]5-HT; format: tissue-based; outline: as §1
[10] = molecular target: T4, Serotonin 2 (5-HT2) receptor; test: Ability to bind at 5-hydroxytryptamine 2 receptor of rat cortex by displacing [3H]spiperone
[11] = tested on: Rattus norvegicus; test: Blockade of apomorphine-induced stereotypy in rats when administered perorally; format: functional; conditions: po
[12] = tested on: Mus musculus; test: Blockade of apomorphine-induced climbing in mice when administered perorally; IA Inactive; format: functional, organism-based
Outline: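 Male mice habituated 30 min in individual cages, then dosed orally (distilled H2O or 0.5% Methocel suspension, 10 mL/kg) or vehicle. Apomorphine 1.5 mg/kg sc given 30 min later. Climbing scored at 10, 20, 30 min post-apomorphine. At least five animals per dose, maximum 100 mg/kg.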

[13] = tested on: Rattus norvegicus; test: Induction of catalepsy in rats when administered perorally and maximum dose examined was 4 times the ED50 value established in CAR; Inactive; format: functional, organism-based
[14] = tested on: Rattus norvegicus; test: Blockade of Sidman-avoidance activity in rats when administered perorally; format: functional
Outline: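 Rats trained in once-daily Sidman sessions until stable; non-learners after 3 days replaced. Twelve rats dosed 30 min before session. Each rat compared with mean of its previous three drug-free days by paired t test. Testing continued to minimally effective dose; maximum usually 100 mg/kg. MED is mean over 12 animals.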

T1 sequence (P61169 whole entry): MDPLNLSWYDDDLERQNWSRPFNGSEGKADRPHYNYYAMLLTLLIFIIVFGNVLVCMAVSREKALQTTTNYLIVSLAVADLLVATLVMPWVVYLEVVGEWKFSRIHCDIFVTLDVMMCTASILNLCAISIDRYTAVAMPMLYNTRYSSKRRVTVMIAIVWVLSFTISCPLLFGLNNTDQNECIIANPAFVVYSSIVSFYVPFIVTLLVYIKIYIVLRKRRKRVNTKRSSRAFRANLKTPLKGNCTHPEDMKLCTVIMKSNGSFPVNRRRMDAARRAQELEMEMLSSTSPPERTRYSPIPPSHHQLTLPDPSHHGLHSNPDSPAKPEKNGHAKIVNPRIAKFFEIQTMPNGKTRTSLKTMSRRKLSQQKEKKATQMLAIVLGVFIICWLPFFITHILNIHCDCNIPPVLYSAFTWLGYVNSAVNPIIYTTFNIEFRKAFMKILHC

Compound	IC50 [1] [nM]	ED50 [4] [mg/kg]	IC50 [5] [nM]	IC50 [7] [nM]	IC50 [8] [nM]	IC50 [9] [nM]	further results
CC1(C)CC(=O)N(CCCCN2CCN(c3nccc4occc34)CC2)C(=O)C1.Cl	626	4.2					IC50 [2]: 8.64 nM; IC50 [3]: 47 nM
Cl.OC(CCCN1CCN(c2nccc3occc23)CC1)c1ccc(F)cc1 (configuration not stated)		3.1	12.4	339	55.2		IC50 [6]: 23.8 nM
Cc1cc2c(N3CCN(CCCCN4C(=O)CC(C)(C)CC4=O)CC3)nccc2o1.Cl		13.8	4.9	708			
Cl.O=C1SC2(CCCC2)C(=O)N1CCCCN1CCN(c2nccc3sc(Br)cc23)CC1	440	> 100				25.3	IC50 [10]: 116 nM
Cl.Cn1ccc2c(N3CCN(CCCCN4C(=O)CC(C)(C)CC4=O)CC3)nccc21		67.2		> 1000			
CC1CC(=O)N(CCCCN2CCN(c3nccc4sccc34)CC2)C(=O)C1.Cl		2.9	1.3	663	4.2	8.8	ED50 [11]: 39.5 mg/kg; MED50 [12]: inactive; ED50 [13]: inactive
Cl.O=C1SC2(CCCC2)C(=O)N1CCCCN1CCN(c2nccc3sccc23)CC1	88.3	11.6				8.1	ED50 [11]: 35.2 mg/kg; MED50 [14]: 5 mg/kg; IC50 [3]: 30.5 nM; IC50 [10]: 3.9 nM
Cc1cc2c(N3CCN(CCCCN4C(=O)SC5(CCCC5)C4=O)CC3)nccc2o1.Cl	751	28.4					IC50 [2]: 2.2 nM; IC50 [3]: 27.5 nM
Cl.O=C1c2ccccc2C(=O)N1CCCCN1CCN(c2nccc3sccc23)CC1		38.9	2.7	306	2.8	5.3	IC50 [6]: 0.69 nM
Cl.Cn1ccc2c(N3CCN(CCCCN4C(=O)SC5(CCCC5)C4=O)CC3)nccc21	517	59.5					IC50 [2]: 246 nM
Cl.O=C1SC2(CCCC2)C(=O)N1CCCCN1CCN(c2nccc3occc23)CC1	331	9.2					IC50 [3]: 23.5 nM
Cc1cc2c(N3CCN(CCCCN4C(=O)SC5(CCCC5)C4=O)CC3)nccc2s1.Cl	279	35.4				3.6	IC50 [10]: 43.4 nM
Cl.O=C1c2ccccc2S(=O)(=O)N1CCCCN1CCN(c2nccc3sccc23)CC1		> 62.5	0.68	320	5.7	2.3	IC50 [6]: 1.2 nM
Cl.O=C1CSCC(=O)N1CCCCN1CCN(c2nccc3occc23)CC1		35.8		> 1000			
CC1(C)CC(=O)N(CCCCN2CCN(c3nccc4sc(Br)cc34)CC2)C(=O)C1.Cl		65.3		228	70.9	3.7	IC50 [6]: 27.2 nM
Cl.Cn1ccc2c(N3CCN(CCCCN4C(=O)COCC4=O)CC3)nccc21		> 100		> 1000			
Cc1cc2c(N3CCN(CCCC(O)c4ccc(F)cc4)CC3)nccc2o1.Cl (configuration not stated)		23.2	6.2				
Cl.O=C1CCCC(=O)N1CCCCN1CCN(c2nccc3sccc23)CC1		5.4	2.5		19.1		ED50 [11]: 55.6 mg/kg; MED ([14]; po): 20 mg/kg; MED50 [12]: inactive; ED50 [13]: inactive
O=C1CSCC(=O)N1CCCCN1CCN(c2nccc3sccc23)CC1		31.9	1.15	608	6.7		IC50 [6]: 1.1 nM
